Results published in ChEMBL document CHEMBL6092128, “2-Aryl-1-hydroxyimidazoles possessing antiviral activity against a wide range of orthopoxviruses, including the variola virus” (RSC Med Chem, 2024).

What was measured:
[1] = Selectivity index, ratio of CC50 for cytotoxicity against African green monkey Vero cells to IC50 for antiviral activity against Cowpox virus Grishak infected in African green monkey Vero cells; assay type: toxicity, cell-based; conditions: read-out: Ratio CC50/IC50
[2] = Selectivity index, ratio of CC50 for cytotoxicity against African green monkey Vero cells to IC50 for antiviral activity against Ectromelia virus K-1 infected in African green monkey Vero cells; assay type: toxicity, cell-based; conditions: read-out: Ratio CC50/IC50
[3] = Selectivity index, ratio of CC50 for cytotoxicity against African green monkey Vero cells to IC50 for antiviral activity against Vaccinia virus Copenhagen infected in African green monkey Vero cells; assay type: toxicity, cell-based; conditions: read-out: Ratio CC50/IC50
[4] = system: Ectromelia virus; assay: Antiviral activity against Ectromelia virus K-1 infected in African green monkey Vero cells assessed as inhibition of virus-induced cytotoxicity incubated for 4 days by neutral red dye uptake based spectrophotometric analysis; assay type: functional, organism-based; conditions: K-1, Vero, 96 h
[5] = system: Vaccinia virus; assay: Antiviral activity against Vaccinia virus Copenhagen infected in African green monkey Vero cells assessed as inhibition of virus-induced cytotoxicity incubated for 4 days by neutral red dye uptake based spectrophotometric analysis; assay type: functional, organism-based, Orthopoxvirus vaccinia
[6] = Cytotoxicity against African green monkey Vero cells assessed as cell destruction incubated for 4 days by neutral red dye uptake based spectrophotometric analysis; assay type: toxicity; conditions: chlorocebus sabaeus, time 4 day
Outline: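 Uninfected confluent Vero monolayers in DMEM with 2% FBS were exposed to 3-fold compound dilutions, final 300 to 0.14 μg mL−1 (some from 600), in triplicate rows for 4 days at 37 °C. Viable cells were measured by neutral red uptake (1.5 h), acid phosphate/ethanol extraction and OD 490 nm. CC50 was taken from semilog concentration–OD curves and recalculated to μM.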

[7] = system: Cowpox virus; assay: Antiviral activity against Cowpox virus Grishak infected in African green monkey Vero cells assessed as inhibition of virus-induced cytotoxicity incubated for 4 days by neutral red dye uptake based spectrophotometric analysis; assay type: functional, organism-based; conditions: 96 h
[8] = Selectivity index, ratio of CC50 for cytotoxicity against African green monkey Vero cells to IC50 for antiviral activity against Variola virus India3a infected in African green monkey Vero cells; assay type: toxicity, cell-based; conditions: read-out: Ratio CC50/IC50
[9] = system: Variola virus; assay: Antiviral activity against Variola virus India3a infected in African green monkey Vero cells assessed as inhibition of virus-induced cytotoxicity incubated for 4 days by neutral red dye uptake based spectrophotometric analysis; assay type: functional, organism-based; conditions: 96 h
[10] = Orthopoxvirus vaccinia, Copenhagen, Vero, 96 h, read-out: IC50

SMILES	selectivity ratio [1]	selectivity ratio [2]	selectivity ratio [3]	IC50 [4] [µM]	IC50 [5, 10] [µM]	CC50 at 96 h [6] [µM]	IC50 [7] [µM]	selectivity ratio [8]	IC50 [9] [µM]	IC50 ([5]; vero)
CC1(C)CC(=O)c2c(nc(-c3ccc([N+](=O)[O-])cc3)n2OCc2ccccc2)C1	15	38	182	30.9	6.39	1160	78.2	–	–	–
O=C(NNC(=O)C1C2C=CC(C3CC23)C1C(=O)O)c1ccc(C(F)(F)F)cc1 (stereo unspecified)	133000	149000	149000	0.008	0.008	–	0.009	149000	0.008	–
CC1(C)CC(=O)c2c(nc(-c3ccc(C#N)cc3)n2O)C1	10	70	351	2.49	0.498	175	17.1	120	1.45	–
CC1(C)CC(=O)c2c(nc(-c3ccc([N+](=O)[O-])cc3)n2OCc2ccc(Cl)c(Cl)c2)C1	15	60	178	1.8	0.61	109	7.04	–	–	–
Nc1ccn(C[C@@H](CO)OCP(=O)(O)O)c(=O)n1 [CIDOFOVIR ANHYDROUS]	23	28	34	39.4	–	1110	48.2	26	43.1	–
COn1c(-c2ccc(N(C)C)cc2)nc(C)c1C(C)=O	–	–	< 8	–	62.1	197	–	–	–	–
CC1(C)CC(=O)c2c(nc(-c3ccc(C(F)(F)F)cc3)n2O)C1	19	94	300	0.49	0.154	46.2	2.41	257	0.18	–
CC(=O)c1c(C)n(C)c(-c2ccc(C#N)cc2)[n+]1[O-]	–	–	–	–	–	1510	–	–	–	Not_active
Cn1c2c([n+]([O-])c1-c1ccc(C(F)(F)F)cc1)C(=O)CC(C)(C)C2	–	–	146	–	14.2	2080	–	–	–	–
COn1c(-c2ccc([N+](=O)[O-])cc2)nc(C)c1C(C)=O	20	32	93	13.9	4.76	444	22.3	–	–	–
CC(=O)c1c(C)nc(-c2ccc(C#N)cc2)n1O	–	–	76	–	1.12	84.6	–	–	–	–
COn1c(-c2ccc(C#N)cc2)nc2c1C(=O)CC(C)(C)C2	–	–	27	–	28.5	757	–	–	–	–
COc1ccc(-c2nc(C)c(C(C)=O)n2OC)cc1	–	–	< 8	–	207	357	–	–	–	–
COn1c(-c2ccc([N+](=O)[O-])cc2)nc2c1C(=O)CC(C)(C)C2	65	92	291	12.5	3.96	1150	17.9	291	3.96	–
CC1(C)CC(=O)c2c(nc(-c3ccc([N+](=O)[O-])cc3)n2OCc2ccccc2Br)C1	< 8	< 8	34	28.7	2.91	100	29.1	–	–	–
COc1ccc(-c2nc(C)c(C(C)=O)n2O)cc1	–	–	34	–	17.9	614	–	–	–	–
CC(=O)c1c(C)nc(-c2ccc(C(F)(F)F)cc2)n1O	–	–	55	–	0.07	3.87	–	–	–	–
CC(=O)c1c(C)nc(-c2ccc(N(C)C)cc2)n1O	–	–	23	–	12.9	299	–	–	–	–
CC(=O)c1c(C)n(C)c(-c2ccc([N+](=O)[O-])cc2)[n+]1[O-]	–	–	–	–	–	2980	–	–	–	Not_active
Cn1c2c([n+]([O-])c1-c1ccc([N+](=O)[O-])cc1)C(=O)CC(C)(C)C2	–	–	13	–	183	2440	–	–	–	–
CC1(C)CC(=O)c2c(nc(-c3ccc([N+](=O)[O-])cc3)n2OCc2c(F)cccc2F)C1	< 8	12	43	4.49	1.22	51.7	7.39	–	–	–
Cc1ccc(C)c(COn2c(-c3ccc([N+](=O)[O-])cc3)nc3c2C(=O)CC(C)(C)C3)c1	< 8	< 8	79	14.4	1.34	105	32.3	–	–	–
CC1(C)CC(=O)c2c(nc(-c3ccc([N+](=O)[O-])cc3)n2O)C1	123	358	1070	0.39	0.133	142	1.16	373	0.38	–
CC1(C)CC(=O)c2c(n(Cc3ccccc3)c(-c3ccc([N+](=O)[O-])cc3)[n+]2[O-])C1	–	–	13	–	27.7	359	–	–	–	–
COn1c(-c2ccc(C(F)(F)F)cc2)nc(C)c1C(C)=O	–	–	30	–	5.9	176	–	–	–	–
COn1c(-c2ccc(C#N)cc2)nc(C)c1C(C)=O	–	–	< 8	–	228	1060	–	–	–	–
CC(=O)c1c(C)nc(-c2ccc([N+](=O)[O-])cc2)n1O	< 8	22	44	1.3	0.651	28.3	5.9	–	–	–
